{
  "source": "ChEMBL document CHEMBL1123282",
  "about": "“Antiinflammatory activity of substituted 6-hydroxypyrimido[2,1-f]purine-2,4,8(1H,3H,9H)-triones. Atypical nonsteroidal antiinflammatory agents” (J Med Chem, 1986)",
  "system": "Rattus norvegicus",
  "experiment": "compound was tested in vivo for antiinflammatory activity against rats by RPAR(reverse passive Arthus reaction) synovitis method",
  "type": "functional",
  "in_short": "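Lewis rats dosed orally 1 h before iv BSA (2.28 mg) and intraarticular rabbit anti-BSA (0.54 mg) into one knee, saline into the other; dosed orally again at 3 h. Total dose counted. At about 17 h, subpatellar tissue with synovium weighed; Δ weight between the two knees taken as the response. Compared with lesion controls by ANOVA.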",
  "data": [
    {"compound": "Cn1c(=O)c2c(nc3n(Cc4ccccc4)c(=O)/c(=C/O)c(=O)n23)n(C)c1=O", "values": [
      {"measurement": "Inhibition", "result": 14, "unit": "%"}
    ]}
  ]
}
